≈ marks a conversion by molar mass, not a printed value. Calls of active or inactive are those of the source. The calls are words filed in the database; no cut-off is given here.
Key:
[1] = Metabolic stability in CD1 mouse liver microsomes assessed as intrinsic clearance at 2 uM measured up to 120 mins by LC-MS/MS analysis; assay type: ADME, Microsome; details: 2 h
[2] = Metabolic stability in CD1 mouse liver microsomes assessed as half life at 2 uM measured up to 120 mins by LC-MS/MS analysis; assay type: ADME, Microsome
[3] = test system: Streptococcus pneumoniae; assay: Antibacterial activity against Streptococcus pneumoniae by CLSI method; assay type: functional
[4] = test system: Staphylococcus aureus; assay: Antibacterial activity against cystic fibrosis isolate Staphylococcus aureus by CLSI method; assay type: functional
[5] = target: DNA gyrase (Staphylococcus aureus, UniProt P0A0K8+P20831, D83N); assay: Inhibition of Staphylococcus aureus DNA Gyrase D83N mutant assessed as reduction in supercoiling pBR322 DNA by measuring relaxation by bromophenol blue staining based TAE gel method
[6] = test system: Staphylococcus aureus; assay: Antibacterial activity against Staphylococcus aureus by CLSI method; assay type: functional
Summary of the method: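 MICs were determined by broth microdilution per CLSI guidelines, in triplicate at minimum. Strains were S. aureus ATCC 29213, MRSA USA300 and a cystic fibrosis respiratory isolate, and ranges are given where seen.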

[7] = test system: Staphylococcus aureus; assay: Antibacterial activity against Staphylococcus aureus harbouring GyrA D83N mutant by CLSI method; assay type: functional
[8] = test system: Staphylococcus aureus; assay: Antibacterial activity against Staphylococcus aureus 3527 by CLSI method; assay type: functional
[9] = test system: Staphylococcus aureus; assay: Antibacterial activity against methicillin-resistant Staphylococcus aureus USA300 by CLSI method; assay type: functional
[10] = target: Topoisomerase IV (Staphylococcus aureus, UniProt P0C1S7+P0C1U9); assay: Inhibition of Staphylococcus aureus topoisomerase IV decatenation activity using kDNA as substrate by ethidium bromide/bromophenol blue staining based agarose gel electrophoresis analysis; assay type: protein-complex assay
[11] = target: DNA gyrase (Staphylococcus aureus, UniProt P0A0K8+P20831); assay: Inhibition of Staphylococcus aureus Gyrase supercoiling activity assessed as reduction in supercoiling pBR322 DNA by measuring relaxation by bromophenol blue staining based TAE gel method; assay type: protein-complex assay
[12] = test system: Staphylococcus aureus; assay: Antibacterial activity against Staphylococcus aureus ATCC 29213 by CLSI method; assay type: functional
[13] = test system: Staphylococcus aureus; assay: Selectivity index, ratio of IC50 for inhibition of Staphylococcus aureus topoisomerase IV decatenation activity to IC50 for inhibition of Staphylococcus aureus DNA gyrase supercoiling activity
Summary of the method: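 Both IC50s were measured in gel-based assays with S. aureus enzymes: supercoiling inhibition for DNA gyrase and decatenation inhibition for TopoIV. The ratio is TopoIV IC50 divided by gyrase IC50.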

[14] = test system: Acinetobacter baumannii; assay: Antibacterial activity against Acinetobacter baumannii by CLSI method; assay type: functional
[15] = test system: Enterococcus sp.; assay: Antibacterial activity against Enterococcus sp. by CLSI method; assay type: functional
[16] = test system: Staphylococcus aureus; assay: Selectivity ratio of IC50 for inhibition of Staphylococcus aureus Gyrase D83N mutant to IC50 for inhibition of Staphylococcus aureus Gyrase
Summary of the method: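 Ratio of two IC50s: the IC50 from the D83N mutant gyrase supercoiling assay (commercial kit) divided by the IC50 from the gel-based wild-type S. aureus gyrase supercoiling assay.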

[17] = test system: K562; assay: Growth inhibition of log-phase human K562 cells incubated for 48 hrs by NBTI cell counting analysis; assay type: functional, cell-based
[18] = Growth inhibition of human K/VP.5 cells incubated for 48 hrs by NBTI cell counting analysis; assay type: functional; details: K562, 48 h
[19] = target: T1, DNA gyrase (Staphylococcus aureus) (UniProt P0A0K8+P20831); assay: Inhibition of Staphylococcus aureus DNA Gyrase assessed as reduction in supercoiling pBR322 DNA by measuring induction of double strand breaks at 200 uM by ethidium bromide staining based agarose gel electrophoresis; assay type: protein-complex assay
[20] = target: T1, DNA gyrase (Staphylococcus aureus); assay: Inhibition of Staphylococcus aureus DNA Gyrase assessed as reduction in supercoiling pBR322 DNA by measuring induction of single strand breaks at 100 uM by ethidium bromide staining based agarose gel electrophoresis; assay type: protein-complex assay
[21] = target: Voltage-gated inwardly rectifying potassium channel KCNH2 (Homo sapiens, UniProt Q12809); assay: Inhibition of human ERG
Chain of Voltage-gated inwardly rectifying potassium channel KCNH2 (Q12809 whole entry): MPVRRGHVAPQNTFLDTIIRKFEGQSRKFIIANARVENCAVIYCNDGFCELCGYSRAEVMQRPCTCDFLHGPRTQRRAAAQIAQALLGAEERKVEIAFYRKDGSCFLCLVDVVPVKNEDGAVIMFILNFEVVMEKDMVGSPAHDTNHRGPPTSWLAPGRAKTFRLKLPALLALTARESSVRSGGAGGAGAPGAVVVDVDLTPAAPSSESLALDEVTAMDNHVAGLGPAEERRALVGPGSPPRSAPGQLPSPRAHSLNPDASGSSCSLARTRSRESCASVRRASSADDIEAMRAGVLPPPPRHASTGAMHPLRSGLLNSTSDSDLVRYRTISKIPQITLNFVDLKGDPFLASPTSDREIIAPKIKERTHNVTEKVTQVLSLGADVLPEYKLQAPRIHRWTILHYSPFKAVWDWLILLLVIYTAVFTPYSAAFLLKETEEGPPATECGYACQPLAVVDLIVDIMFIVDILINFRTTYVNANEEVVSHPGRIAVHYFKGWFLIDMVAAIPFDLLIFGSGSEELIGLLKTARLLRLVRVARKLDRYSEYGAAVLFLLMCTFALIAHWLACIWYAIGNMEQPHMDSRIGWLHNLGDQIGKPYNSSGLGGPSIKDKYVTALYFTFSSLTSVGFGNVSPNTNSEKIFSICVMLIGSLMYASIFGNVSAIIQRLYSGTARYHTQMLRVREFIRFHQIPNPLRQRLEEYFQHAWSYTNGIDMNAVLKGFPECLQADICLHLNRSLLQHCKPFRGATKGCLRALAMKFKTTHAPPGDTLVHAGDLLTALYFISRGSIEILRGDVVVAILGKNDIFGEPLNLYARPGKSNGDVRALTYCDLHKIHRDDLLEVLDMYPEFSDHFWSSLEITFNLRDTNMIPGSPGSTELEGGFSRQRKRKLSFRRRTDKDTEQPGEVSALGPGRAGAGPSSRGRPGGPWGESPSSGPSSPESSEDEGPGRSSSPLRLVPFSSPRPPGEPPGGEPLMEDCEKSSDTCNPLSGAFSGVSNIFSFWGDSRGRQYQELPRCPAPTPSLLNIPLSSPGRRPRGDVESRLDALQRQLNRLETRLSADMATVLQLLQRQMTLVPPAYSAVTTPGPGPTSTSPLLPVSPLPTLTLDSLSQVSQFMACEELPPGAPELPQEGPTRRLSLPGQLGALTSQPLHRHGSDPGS
Summary of the method: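 hERG channel inhibition was measured on the IonWorks Barracuda automated patch system. IC50 came from eight-point concentration–response curves with four replicates per concentration.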

[22] = test system: Bacillus anthracis; assay: Antibacterial activity against Bacillus anthracis by CLSI method; assay type: functional
[23] = test system: Streptococcus pyogenes; assay: Antibacterial activity against Streptococcus pyogenes isolates by CLSI method; assay type: functional
[24] = Homo sapiens, K562, 48 h, read-out: IC50

SMILES	MIC [4]	IC50 [5]	MIC [7]	MIC [8]	MIC [9]	IC50 [10]	IC50 [11]	MIC [12]	Ratio IC50 [13]	Ratio IC50 [16]	other results
COc1ccc2nccc(CCN3CCC(NCc4cc5c(cn4)OCCO5)CC3)c2c1											intrinsic clearance (CLint) [1]: 2150 µL/min/mg; half-life at 2 µM [2]: 2.54 min
COc1ccc2ncc(F)c(C[C@H](O)[C@H]3OC[C@H](NCc4ccc5c(c4)OCCO5)CO3)c2c1	0.25 µg/mL (≈ 0.531 µM)	2200 nM	4 µg/mL (≈ 8.5 µM)	0.125 µg/mL (≈ 0.266 µM)	0.125 µg/mL (≈ 0.266 µM)	2300 nM	31 nM	0.125 µg/mL (≈ 0.266 µM)	73	72	MIC50 [3]: 1 µg/mL (≈ 2.13 µM); MIC50 [6]: 0.06 µg/mL (≈ 0.128 µM); MIC50 [14]: 64 µg/mL (≈ 136 µM); MIC50 [15]: 0.06 µg/mL (≈ 0.128 µM)
COc1ccc2ccc(F)c(C[C@H](O)[C@H]3OC[C@H](NCc4cc5c(nn4)OCCS5)CO3)c2n1	0.25 µg/mL (≈ 0.512 µM)	12000 nM	4 µg/mL (≈ 8.19 µM)	0.5 µg/mL (≈ 1.02 µM)	0.5 µg/mL (≈ 1.02 µM)	4600 nM	120 nM	0.25 µg/mL (≈ 0.512 µM)	39	99	
COc1ccc2ncc(F)c(C(O)C[C@H]3OC[C@H](NCc4ccc5c(n4)NC(=O)CO5)CO3)c2c1 (mixture of isomers)	0.5 µg/mL (≈ 1.03 µM)		4 µg/mL (≈ 8.26 µM)	≤ 0.5 µg/mL	0.25 µg/mL (≈ 0.516 µM)	2600 nM	520 nM	0.5 µg/mL (≈ 1.03 µM)			IC50 ([17]; k562): Not Active; IC50 [18]: > 50000 nM
COc1ccc2ncc(F)c(C(O)C[C@H]3OC[C@H](NCc4ccc5c(n4)NC(=O)CS5)CO3)c2c1 (mixture of isomers)	0.5 µg/mL (≈ 0.999 µM)		4 µg/mL (≈ 7.99 µM)	≤ 0.25 µg/mL	0.25 µg/mL (≈ 0.499 µM)	1500 nM	330 nM	0.25 µg/mL (≈ 0.499 µM)			IC50 [17, 24]: 56000 nM; IC50 [18]: > 50000 nM
O=c1ccc2ncc(=O)n3c2n1C[C@H]3CN1CCC(NCc2cc3c(cn2)OCCC3)CC1 [GEPOTIDACIN]	0.25 µg/mL (≈ 0.557 µM)		8 µg/mL (≈ 17.8 µM)	0.25 µg/mL (≈ 0.557 µM)	0.25 µg/mL (≈ 0.557 µM)			0.25 µg/mL (≈ 0.557 µM)			Activity [19]: Active; Activity [20]: Active
COc1ccc2ncc(F)c(C[C@H](O)[C@H]3OC[C@H](NCc4cc5c(cn4)OCO5)CO3)c2n1	0.5 µg/mL (≈ 1.09 µM)	73000 nM	> 8 µg/mL	1 µg/mL (≈ 2.18 µM)	1 µg/mL (≈ 2.18 µM)	18000 nM	850 nM	0.5 µg/mL (≈ 1.09 µM)	22	86	
COc1ccc2ncc(F)c(C[C@H](O)[C@H]3OC[C@H](NCc4cnc5c(n4)OCCO5)CO3)c2n1	0.125 µg/mL (≈ 0.264 µM)	29000 nM	8 µg/mL (≈ 16.9 µM)	1 µg/mL (≈ 2.11 µM)	1 µg/mL (≈ 2.11 µM)	19000 nM	360 nM	0.25 µg/mL (≈ 0.528 µM)	52	80	
O=C(O)c1cn(C2CC2)c2cc(N3CCNCC3)c(F)cc2c1=O											Activity [19]: Active; Activity [20]: Active
COc1ccc2ncc(F)c(CC[C@H]3OC[C@H](NCc4ccc5c(c4)OCCO5)CO3)c2n1											IC50 [21]: 23000 nM; intrinsic clearance (CLint) [1]: 2240 µL/min/mg; half-life at 2 µM [2]: 2.43 min
COc1ccc2ncc(F)c(C[C@H](O)[C@H]3OC[C@H](NCc4cc5c(cn4)OCCO5)CO3)c2n1	0.125 µg/mL (≈ 0.265 µM)	13000 nM	4 µg/mL (≈ 8.47 µM)	0.25 µg/mL (≈ 0.529 µM)	≤ 0.25 µg/mL	1300 nM	39 nM	0.125 µg/mL (≈ 0.265 µM)			MIC50 [3]: 0.5 µg/mL (≈ 1.06 µM); MIC50 [6]: 0.25 µg/mL (≈ 0.529 µM); IC50 [18]: 145000 nM; MIC50 [14]: 64 µg/mL (≈ 135 µM); MIC50 [15]: 0.12 µg/mL (≈ 0.254 µM); MIC50 [22]: 2 µg/mL (≈ 4.23 µM); MIC90 [22]: 8 µg/mL (≈ 16.9 µM)
COc1ccc2ncc(F)c(C[C@H](O)[C@H]3OC[C@H](NCc4cc5c(nn4)OCCO5)CO3)c2c1	0.5 µg/mL (≈ 1.06 µM)	51000 nM	16 µg/mL (≈ 33.9 µM)	2 µg/mL (≈ 4.23 µM)	2 µg/mL (≈ 4.23 µM)	8500 nM	840 nM	1 µg/mL (≈ 2.12 µM)	10	60	
COc1ccc2ncc(F)c(C[C@H](O)[C@H]3OC[C@H](NCc4ccc5c(c4)OCCO5)CO3)c2n1	0.125 µg/mL (≈ 0.265 µM)	2700 nM	4 µg/mL (≈ 8.48 µM)	0.125 µg/mL (≈ 0.265 µM)	0.125 µg/mL (≈ 0.265 µM)	380 nM	60 nM	0.125 µg/mL (≈ 0.265 µM)			MIC50 [3]: 0.5 µg/mL (≈ 1.06 µM); MIC50 [6]: 0.06 µg/mL (≈ 0.127 µM); IC50 [18]: 30500 nM; MIC50 [14]: 16 µg/mL (≈ 33.9 µM); MIC50 [15]: 0.06 µg/mL (≈ 0.127 µM); MIC50 [22]: 1 µg/mL (≈ 2.12 µM); MIC90 [22]: 4 µg/mL (≈ 8.48 µM)
COc1ccc2nccc(CCN3CCC(NCc4ccc5c(c4)OCCO5)CC3)c2c1											intrinsic clearance (CLint) [1]: 1940 µL/min/mg; half-life at 2 µM [2]: 2.81 min
COc1ccc2ncc(F)c(C[C@H](O)[C@H]3OC[C@H](NCc4cc5c(nn4)OCCS5)CO3)c2c1	0.25 µg/mL (≈ 0.512 µM)	19000 nM	8 µg/mL (≈ 16.4 µM)	0.5 µg/mL (≈ 1.02 µM)	0.5 µg/mL (≈ 1.02 µM)	4800 nM	56 nM	0.25 µg/mL (≈ 0.512 µM)	87	336	MIC50 [3]: 1 µg/mL (≈ 2.05 µM); MIC50 [6]: 0.5 µg/mL (≈ 1.02 µM); MIC50 [14]: > 64 µg/mL; MIC50 [15]: 0.25 µg/mL (≈ 0.512 µM)
COc1ccc2ncc(F)c(C(O)C[C@H]3OC[C@H](NCc4ccc5c(n4)NC(=O)CS5)CO3)c2n1 (mixture of isomers)	0.25 µg/mL (≈ 0.498 µM)		2 µg/mL (≈ 3.99 µM)	≤ 0.25 µg/mL	0.125 µg/mL (≈ 0.249 µM)	2800 nM	54 nM	≤ 0.25 µg/mL			IC50 [17, 24]: 52100 nM; IC50 [18]: > 50000 nM
C[C@H]1COc2c(N3CCN(C)CC3)c(F)cc3c(=O)c(C(=O)O)cn1c23.C[C@H]1COc2c(N3CCN(C)CC3)c(F)cc3c(=O)c(C(=O)O)cn1c23.O [LEVOFLOXACIN]											MIC50 [23]: 8 µg/mL; MIC90 [23]: 64 µg/mL

Reference: ChEMBL document CHEMBL4837261, “Optimization of TopoIV Potency, ADMET Properties, and hERG Inhibition of 5-Amino-1,3-dioxane-Linked Novel Bacterial Topoisomerase Inhibitors: Identification of a Lead with In Vivo Efficacy against MRSA” (J Med Chem, 2021)
